The results in this text go back to ChEMBL document CHEMBL3351263, “Synthesis and biological evaluation of novel marine-derived indole-based 1,2,4-oxadiazoles derivatives as multifunctional neuroprotective agents” (2015).

Activity calls are given as the source filed them. The calls are words filed in the database; no cut-off is given here.

The subject of assay [1] is SH-SY5Y. Description: Neuroprotective activity in human SH-SY5Y cells assessed as inhibition H2O2-induced damage measured as cell viability at 100 uM measured after 24 hrs. Format: functional. An outline of the steps:
(§1)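 Human SH-SY5Y cells were subjected to H2O2-induced damage, with compounds at 1 or 10 μM and L-NAC at 100 μM as the positive control. Cell viability was compared with control and with H2O2-only wells. Data are mean ± SD, n = 3-6.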

Assay [2] concerns SH-SY5Y. Kind of assay: Neuroprotective activity in human SH-SY5Y cells assessed as inhibition Abeta25-35-induced reduction of cell viability at 10 uM compound pretreated for 2 hrs before induction cell viability measured after 24 hrs (reference value: 69.77%). In kind it is functional.
In assay [3] the test system is SH-SY5Y. Kind of assay: Neuroprotective activity in human SH-SY5Y cells assessed as inhibition Abeta25-35-induced reduction of cell viability at 1 uM compound pretreated for 2 hrs before induction cell viability measured after 24 hrs (reference value: 69.77%). Format: functional.
The subject of assay [4] is SH-SY5Y. Kind of assay: Neuroprotective activity in human SH-SY5Y cells assessed as inhibition OGD-induced injuries measured as cell viability at 10 uM measured after 24 hrs. In kind it is functional. The gist of the method:
(§2)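 Oxygen-glucose deprivation (OGD) injury was applied to human SH-SY5Y cells, with compounds at 1 μM or higher. Cell viability, or its increase, was compared with control and with OGD-only wells. Data are mean ± SD, n = 3-6.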

The subject of assay [5] is SH-SY5Y. Description: Neuroprotective activity in human SH-SY5Y cells assessed as inhibition H2O2-induced damage measured as cell viability at 1 uM measured after 24 hrs. Format: functional, cell-based. The gist of the method: as §1
Assay [6] concerns SH-SY5Y. Kind of assay: Neuroprotective activity in human SH-SY5Y cells assessed as inhibition OGD-induced injuries measured as cell viability at 1 uM measured after 24 hrs. Format: functional. The gist of the method: as §2
For assay [7], the system named is SH-SY5Y. Kind of assay: Neuroprotective activity in human SH-SY5Y cells assessed as inhibition H2O2-induced damage measured as cell viability at 10 uM measured after 24 hrs. In kind it is functional. An outline of the steps:
as §1

The test system of assay [8] is A549. Description: Cytotoxicity against human A549 cells by MTT assay. In kind it is functional. An outline of the steps: (§3)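 Cells were exposed to compound at 10 μM, and cytotoxicity was expressed as percent inhibition of growth.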
(Tetrazolium assays rely on reduction of a dye to a coloured formazan, in cell work by metabolically active cells.)

A short description of assay [9]: Cytotoxicity against human HL60 cells by MTT assay. Format: functional, HL-60. The gist of the method:
as §3

For assay [10], the system named is SH-SY5Y. Description: Neuroprotective activity in human SH-SY5Y cells assessed as inhibition Abeta25-35-induced reduction of cell viability at 10 uM after 24 hrs by SRB assay. In kind it is functional. On the technique in general: Sulforhodamine B stains cellular protein and so reports cell mass.
The subject of assay [11] is SH-SY5Y. Description: Neuroprotective activity in human SH-SY5Y cells assessed as inhibition OGD-induced injuries measured as increase in cell viability at 1 uM measured after 24 hrs. In kind it is functional. An outline of the steps: as §2

Regarding `CC(=O)N[C@@H](CS)C(=O)O` [ACETYLCYSTEINE], the Activity in [1] stood at 89.2%.

On to `CC(C)c1ccc(-c2ccc(-c3noc(Cc4c[nH]c5ccccc45)n3)o2)cc1`, for which, in assay [2], the Activity is listed as 93.3%. In addition, the outcome in [3] was inactive.

`Nc1ccc(-c2cccc(-c3noc(Cc4c[nH]c5ccccc45)n3)c2)cc1`: the outcome in assay [4] and in [3] was inactive. The Activity in assay [2] worked out at 106%.

With `CN1CCN(c2ccc(-c3ccc(-c4noc(Cc5c[nH]c6ccccc56)n4)o3)cc2)CC1`, the outcome in assay [2] and in assay [3] was inactive.

`c1ccc2c(Cc3nc(-c4ccc(-c5ccc(N6CCOCC6)cc5)o4)no3)c[nH]c2c1`: the result in assay [2] and in assay [3] was inactive.

With `Fc1ccc(-c2ccc(-c3noc(Cc4c[nH]c5ccccc45)n3)o2)cc1`, the Activity in assay [2] turned out to be 84.8%. Moreover, the outcome in assay [3] was inactive.

With `CCOc1ccc(-c2ccc(-c3noc(Cc4c[nH]c5ccccc45)n3)o2)cc1`, the Activity in assay [4] is reported as 76.2%; in assay [6], 80.6%; in assay [2] it was 89.1%; in assay [7] it was 98%. The result in assay [5] and in assay [3] was inactive.

Consider `Oc1ccc(-c2ccc(-c3noc(Cc4c[nH]c5ccccc45)n3)o2)cc1`, for which the result in [2] and in [3] was inactive.

`Nc1ccc(-c2ccc(-c3noc(Cc4c[nH]c5ccccc45)n3)s2)cc1`: the result in [2] and in assay [3] was inactive.

For the compound `Clc1ccc(-c2ccc(-c3noc(Cc4c[nH]c5ccccc45)n3)o2)cc1`, the Activity in assay [2] is on record as 83.9%. Moreover, the result in assay [3] was inactive.

`CCc1ccc(-c2ccc(-c3noc(Cc4c[nH]c5ccccc45)n3)o2)cc1`: in [2], the Activity is on record as 100%. For the same compound, the outcome in [3] was inactive.

As for `Cc1ccccc1-c1ccc(-c2noc(Cc3c[nH]c4ccccc34)n2)o1`, the result in [2] and in assay [3] was inactive.

Take `CC(C)(C)c1ccc(-c2ccc(-c3noc(Cc4c[nH]c5ccccc45)n3)o2)cc1`: in assay [2], the Activity came out at 92.1%. The outcome in [3] was inactive.

For the compound `Nc1ncc(-c2ccc(-c3noc(Cc4c[nH]c5ccccc45)n3)o2)cn1`, the “inhibition (INH)” value in assay [8] is on record as 2%; in assay [9], 26%. Also, the result in assay [2] and in assay [3] was inactive.

Regarding `CCCc1ccc(-c2ccc(-c3noc(Cc4c[nH]c5ccccc45)n3)o2)cc1`, the Activity is given as 96% in assay [10], 114.2% in assay [2] and 89.7% in [3].

Take `c1ccc(-c2ccc(-c3noc(Cc4c[nH]c5ccccc45)n3)o2)cc1`: the outcome in [2] and in assay [3] was inactive.

In the case of `O=C(O[C@@H]1Cc2c(O)cc(O)cc2O[C@@H]1c1cc(O)c(O)c(O)c1)c1cc(O)c(O)c(O)c1` [EPIGALOCATECHIN GALLATE], the Activity in assay [2] stood at 96.2%.

As to `N#Cc1ccc(-c2ccc(-c3noc(Cc4c[nH]c5ccccc45)n3)o2)cc1`, the Activity in assay [2] was 93.3%. Also, the result in assay [3] was inactive.

With `CCCOc1ccc(-c2ccc(-c3noc(Cc4c[nH]c5ccccc45)n3)o2)cc1`, the Activity in assay [4] is given as 84.1%; in [10], 94%; in assay [6], 80.4%; in assay [2] it was 115.5%; in assay [3], 90%; in [7] it was 98%. The result in assay [5] was inactive.

For the compound `Cc1cccc(-c2ccc(-c3noc(Cc4c[nH]c5ccccc45)n3)o2)c1`, the result in assay [2] and in [3] was inactive.

On to `Brc1ccc(-c2ccc(-c3noc(Cc4c[nH]c5ccccc45)n3)o2)cc1`, for which, in assay [2], the Activity is listed as 83.5%. In addition, the result in assay [3] was inactive.

Regarding `OCc1ccc(-c2ccc(-c3noc(Cc4c[nH]c5ccccc45)n3)o2)cc1`, in [2], the Activity is 92.1%. In addition, in assay [3], the outcome was inactive.

Turning to `Nc1ccc(-c2ccc(-c3noc(Cc4c[nH]c5ccccc45)n3)o2)cc1`, the Activity in [11] turned out to be 18.96%; in [2] it was 92.4%. Besides, the entries for the “inhibition (INH)” value in [8] and in [9] were 2% and 26%, respectively. The result in assay [3] was inactive.

`Cc1ccc(-c2ccc(-c3noc(Cc4c[nH]c5ccccc45)n3)o2)cc1`: the Activity in [2] worked out at 80.3%. The outcome in assay [3] was inactive.

Consider `CN(C)c1ccc(-c2ccc(-c3noc(Cc4c[nH]c5ccccc45)n3)o2)cc1`, for which the result in assay [5], in assay [2] and in assay [3] was inactive. Moreover, the Activity in assay [7] is given as 98%.

Regarding `COc1ccc(-c2ccc(-c3noc(Cc4c[nH]c5ccccc45)n3)o2)cc1`, the outcome in assay [5] and in assay [3] was inactive. Moreover, the Activity in assay [2] is on record as 91.5%; in assay [7] it was 98%.
